Assay outcomes deposited in PubChem BioAssay by several laboratories.
Lipid droplet: modulators of hepatic lipid droplet formation; inhibition, % at 6.5 µM; 240,000 tested, 0.4% active; AML12 mouse hepatocytes, oleate lipid droplets, BODIPY imaging; AID 1656;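 active = lipid droplet intensity inhibited by at least 50%, with more than 500 cells counted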
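Test system: AML12 hepatocytes (mouse); reagent: oleate loading, 100 µM; dosing: one dose, 6.5 µM compound; incubation: overnight exposure; signal: fluorescence imaging, 20x objective, two fields per well; read-out basis: % inhibition of corrected integrated BODIPY droplet signal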
UPR XBP1 act: adaptive UPR (XBP1) activation | CHO-XBP1 luciferase reporter, IRE1-XBP1 UPR activation, luminescence; percent of tunicamycin response, DMSO as zero | activation, % at 20 µM | 330,000 tested, 0.33% active;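 active = versus positive control, 20 µM dose yields 30% or more activation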
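Material – CHO cell line with stable XBP1 luciferase reporter · Buffer or medium – F12 plus 10% FBS · Compound – single point, 20 µM final compound, 1% DMSO · Schedule – 16-18 h cell attachment at 37 °C, then 6 h compound exposure · Signal – Steady-Glo luminescence read · Benchmarks – high control tunicamycin 10 µg/mL final, low control DMSO vehicle only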
ANO1 block: mouse TMEM16A channel inhibition, primary screen; AID 588511; HEK293 TMEM16A/YFP iodide influx fluorescence, ionomycin; Q8BHY3; normalized B-score (activity score, 25-100; higher = stronger inhibition) at 10 µM; 310,000 tested, 1.2% active;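 active = ratio plate-corrected score three or more library SD toward inhibition, starting fluorescence score within five deviations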;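 also: score derived from kinetic fluorescence span divided by baseline fluorescence per well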
Target sequence (Q8BHY3 whole entry, looked up): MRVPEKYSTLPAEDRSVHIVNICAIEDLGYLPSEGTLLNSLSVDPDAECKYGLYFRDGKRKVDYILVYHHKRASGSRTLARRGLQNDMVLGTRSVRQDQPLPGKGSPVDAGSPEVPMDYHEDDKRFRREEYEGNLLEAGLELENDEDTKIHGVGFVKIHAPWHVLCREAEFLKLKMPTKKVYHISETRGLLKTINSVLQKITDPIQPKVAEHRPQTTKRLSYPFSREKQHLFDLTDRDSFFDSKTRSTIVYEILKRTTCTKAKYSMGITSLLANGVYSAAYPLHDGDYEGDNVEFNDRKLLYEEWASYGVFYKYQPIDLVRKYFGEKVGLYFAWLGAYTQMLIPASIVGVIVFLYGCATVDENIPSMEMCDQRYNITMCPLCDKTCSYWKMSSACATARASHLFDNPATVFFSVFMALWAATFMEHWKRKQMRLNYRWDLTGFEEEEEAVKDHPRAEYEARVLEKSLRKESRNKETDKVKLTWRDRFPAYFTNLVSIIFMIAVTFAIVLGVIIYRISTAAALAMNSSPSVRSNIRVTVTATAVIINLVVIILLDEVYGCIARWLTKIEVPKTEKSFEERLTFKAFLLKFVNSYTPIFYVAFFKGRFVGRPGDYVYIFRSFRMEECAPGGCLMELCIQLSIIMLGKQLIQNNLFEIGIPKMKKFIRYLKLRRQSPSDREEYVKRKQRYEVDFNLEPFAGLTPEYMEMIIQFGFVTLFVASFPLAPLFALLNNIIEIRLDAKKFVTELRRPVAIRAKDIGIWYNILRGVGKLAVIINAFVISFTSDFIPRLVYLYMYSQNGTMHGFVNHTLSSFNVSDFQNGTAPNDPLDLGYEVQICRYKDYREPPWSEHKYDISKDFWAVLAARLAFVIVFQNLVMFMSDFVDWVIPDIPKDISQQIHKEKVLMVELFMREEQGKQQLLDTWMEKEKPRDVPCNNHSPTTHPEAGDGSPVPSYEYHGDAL
CHOP inhibitor: blocks CHOP induction under ER stress; CHO-K1 CHOP-promoter luciferase, tunicamycin-induced, 15-18 h; inhibition, % at 10 µM; 220,000 tested, 3.8% active;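 active = compounds that reduced the stress-induced luciferase reporter signal by more than about 70% of percent inhibition, limit read from the data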
ANO1 activ: mouse TMEM16A channel activation, primary screen; 340,000 tested, 0.3% active; HEK293 TMEM16A/YFP-H148Q/I152L, iodide quench fluorescence; hits give low values; B-score at 10 µM; AID 623877;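 active = fluorescence-ratio B-score plate-corrected deviation score at least 3 library SD below zero, with starting fluorescence score within 5 deviations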;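 also: channel opened by trigger with iodide after compound preincubation; score built on the fluorescence ratio of max minus min over baseline; more negative score means more quench and so TMEM16A activation or potentiation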
UPR CHOP act: apoptotic UPR (CHOP) activation; activation, % at 10 µM; CHO-CHOP luciferase reporter, luminescence; percent of tunicamycin response over DMSO baseline; 330,000 tested, 0.34% active; AID 449763;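 active = at 10 µM dose, activation of 40% or more, normalized to positive control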
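Material: CHO-CHOP cells, stable luciferase reporter of PERK-eIF2a-CHOP signalling; quantity: 500 reporter cells seeded per well; buffer or medium: F12 medium containing 10% fetal bovine serum; compound: one dose, 10 µM in 0.5% DMSO; incubation: 6 h compound treatment, 37 °C; measured by: Steady-Glo luciferase luminescence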
CHOP confirm: confirmation of CHOP induction inhibitors. AID 504437. 2,100 tested, 45% active. inhibition, % at 10 µM. shares compounds with CHOP inhibitor. CHO-CHOP promoter luciferase reporter, tunicamycin-induced, luminescence;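 active = mean of three repeat readings of reporter signal inhibition above a set limit, cut at about 70% in these data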
Numbers stand for hits; - = inactive; . = not tested or not shown. Only some compounds are listed: those with a hit (about 4.2% of all), similar ones and a draw of the others.

SMILES	Lipid droplet	UPR XBP1 act	ANO1 block	CHOP inhibitor	ANO1 activ	UPR CHOP act	CHOP confirm
CC(C)COc1ccc(/C(=N/O)c2ccccc2)cc1	-	-	-	107	-	-	92
CCCCCCN1C=CC(=C2C(=O)c3ccccc3C2=O)C=C1	-	-	-	98.6	-	-	101.5
CNC(=O)c1c(NC(=O)C2=COCCO2)sc2c1CCN(C(=O)OC)C2	.	-	-	.	-	-	.
COc1ccccc1NS(=O)(=O)c1cccc(NC(=O)Nc2cccc(Cl)c2)c1	-	-	-	101.4	-	-	-
COc1ccc(CN(C)CC(=O)Nc2ccccc2C(=O)NC2CC2)cc1	.	-	.	.	-	-	.
CC1CN(C(NC(=O)c2ccccc2)C(Cl)(Cl)Cl)CC(C)O1 (stereo not given)	-	.	.	-	-	.	.
CCCNc1ncnc2nc[nH]c12	-	-	-	-	-	-	.
Cc1ccc(NC(=O)CN(C)C(=O)c2cccc(S(=O)(=O)NCc3ccco3)c2)cc1	.	-	.	.	-	-	.
O=C(Cc1csc(Nc2nc(=S)[nH]c3ccccc23)n1)N1CCN(c2cccc(Cl)c2)CC1	-	-	-	102.8	-	-	-
CCN1C=CC(=C2C(=O)c3ccccc3C2=O)C=C1	.	-	-	99.7	-	-	115.1
CCOC(=O)c1sc2ccccc2c1NC(=O)c1coc2ccccc2c1=O	-	-	-	-	-	-	.
Cc1cc(Oc2cc(N)cc([N+](=O)[O-])c2)ccc1Cl	-	-	-	102	-	-	-
COC(=O)CCC/C=C1/SCC(NC(=O)c2ccccc2)/C1=N/O (stereo not given)	-	-	-	-	-	-	.
NC(=O)c1ccc(C(F)(F)F)n(Cc2ccc(Cl)cc2)c1=O	.	-	-	97.4	-	-	82.3
CN(C)CCCn1c(SCC(=O)Nc2nc(-c3cccc(Br)c3)cs2)nc2ccccc2c1=O	-	-	-	105.6	-	-	104.6
Cc1cc(/C=N/n2cnnc2)c(C)n1-c1ccccc1	-	-	-	-	-	-	.
NS(=O)(=O)c1ccc(CNC(=S)Nc2cc(S(=O)(=O)N3CCOCC3)ccc2Cl)cc1	.	.	.	.	-	.	.
O=C(Nc1ccccc1O)c1c(O)c2c([nH]c1=O)CCCC2	-	-	-	103.2	-	-	126.0
Cc1ccc(CS(=O)Cc2ccc(C(=O)NCCc3ccccc3)o2)cc1 (stereo not given)	-	-	-	.	-	-	.
O=C1/C(=C/c2ccccc2)Nc2ccccc21	.	-	-	-	-	-	.
O=S(=O)(Nc1c(S(=O)(=O)c2ccccc2)c2nc3ccccc3nc2n1C1CCCCC1)c1ccccc1	-	.	100	105.7	-	.	-
Cc1ccc(Cn2c(=O)c3c(nc4n3CCCN4Cc3ccccc3)n(C)c2=O)cc1	.	-	-	104.5	-	-	-
CCOC(=O)c1c(NC(=O)c2ccccc2Cl)sc2c1CCc1ccccc1-2	-	-	-	-	-	-	.
CCOC(=O)C1CCCN(C(=O)c2cc(S(=O)(=O)N3CCCCC3)c[nH]2)C1 (stereo not given)	-	-	-	.	-	-	.
O=S(=O)(NCCSCc1ccc(Cl)cc1Cl)c1ccc2c(c1)OCCO2	.	-	-	-	-	-	.
SMILES	Lipid droplet	UPR XBP1 act	ANO1 block	CHOP inhibitor	ANO1 activ	UPR CHOP act	CHOP confirm
Cc1ccc(-c2nn(-c3ccccc3)cc2/C=N/NC(=O)c2ccc(Br)o2)cc1	.	-	100	104.2	-	-	120.9
O=C1c2ccccc2C(=O)N1OS(=O)(=O)c1ccccc1	-	.	-	107.8	.	.	-
N#Cc1c(NCCN)nc(-c2ccccc2)c2c1CCCC2	-	-	-	108.5	-	-	-
CNS(=O)(=O)c1ccc(C(=O)NCC(=O)NC(C)c2cccs2)cc1 (stereo not given)	.	-	.	.	-	-	.
CCCSc1nsc(NC(=O)CC)n1	-	-	-	-	-	-	.
Cc1ccc(N(C)S(=O)(=O)c2ccc(C)cc2)cc1	-	-	-	-	-	-	.
Cc1cc(/C=N/Nc2nc(N)ncc2[N+](=O)[O-])c(C)n1-c1cccc(C(F)(F)F)c1	-	-	-	98.0	.	-	95.9
COc1cccc(CNC(=O)CN2c3cccc4cccc(c34)S2(=O)=O)c1	.	-	-	.	-	-	.
CN(Cc1ccc(Cl)cc1)C(=O)CCl	-	-	-	104.4	-	-	-
COc1ccc(CCNC(=O)c2nnn(-c3ccc4c(c3)OCCO4)c2N)cc1OC	-	-	-	96.8	-	-	83.6
COc1ccc([C@H]2CC(=O)C=C(c3ccc4ncccc4c3)C2)cc1OC	.	-	.	.	-	-	.
CCn1ccc(C(=O)Nc2ccc3c(c2)CCC3)n1	-	-	-	.	-	-	.
Cc1ccc(C)c(S(=O)(=O)ON2C(=O)c3ccccc3C2=O)c1	-	-	-	106.3	-	-	105.5
COc1ccc(S(=O)(=O)N2CCOCC2)cc1C(=O)NC1CCCCCC1	.	-	.	.	-	-	.
O=C(O)c1ccc(-n2ccnc2)c([N+](=O)[O-])c1	-	-	-	-	-	-	.
O=C(N/N=C/c1cccc(Cl)c1)c1c(O)c2c([nH]c1=O)CCCC2	-	-	-	98.0	-	-	-
CC(C)Cn1c(=O)c2ccccc2n2c(SCC(=O)N3c4ccccc4CC3C)nnc12 (stereo not given)	-	-	-	98	-	-	85
Cc1ccc(C(=O)Nc2sc3c(c2C(=O)NCc2ccco2)CCCC3)cc1	-	-	-	104.0	-	-	-
CC1CCCC(NCC(O)COC(c2ccc(F)cc2)c2ccc(F)cc2)C1C (stereo not given)	-	-	-	103.0	-	-	110.9
COc1ccc(CN2CCN(c3cccc(C)c3C)CC2)cc1OC	-	-	-	-	-	-	.
O=C(CSc1nnc(NC(=O)C2CC(=O)N(c3ccc(F)cc3)C2)s1)NC1CCCC1 (stereo not given)	-	-	-	.	-	-	.
Cc1ccc(-n2ccc(=O)c(-c3ccnc(SCc4cccc(Cl)c4)n3)n2)cc1	.	-	-	98.2	-	-	-
C=COc1ccc(N2C(=O)c3ccccc3OC2C)cc1 (stereo not given)	-	-	-	.	-	-	.
CC(=O)Oc1cc2oc(=O)c3c(c2cc1Cl)CCC3	.	-	-	99.2	-	-	-
CC(C)(C)c1ccc(/C=C/C(=O)N2CCc3ccccc3C2)cc1	-	-	-	-	-	-	.
